Reference: PubChem BioAssay
Calls of active or inactive are those of the source.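 The calls were made as follows, unless noted: active = fluorescence slope higher than the sample average by over 3 SD (cut at about -0.22 in these data, passing the limit was not always enough); inactive = the rest.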

Columns and labels:
[1] = inhibitors of TNFa-induced NFkB p65 translocation, primary screen, imaging, HUVEC, MLSMR starter and 10KST1 sets (AID 438;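 active = inhibition above 20% together with a positive visual image hit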;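 also: compound added about 3h40 before a 20 min TNFalpha stimulation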;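 as to inhibition: signal is the nuclear over cytoplasmic p65 intensity ratio per well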); conditions: HUVEC TNFa-induced p65 nuclear translocation; cell count: measured here: nuclei count (cytotoxicity indicator), at 2.08 µM; inhibition: at 2 µM, stronger effect = higher value, 0% TNFa-plus-vehicle, 100% no-TNFa wells
[2] = inhibitors of E-selectin induction by TNFa, primary screen, imaging, HUVEC, immunofluorescence, MLSMR starter and 10KST1 sets (AID 487;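 active = visually confirmed hit in the image check and inhibition above 20%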;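 as to inhibition: signal is fraction of cell area covered by stained E-selectin grains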;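 as to nuclei count: 100% = median nuclei count of all wells on the same plate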); conditions: HUVEC TNFalpha-induced E-selectin immunofluorescence imaging, at 2 µM; inhibition: stronger effect = higher value; nuclei count: measured here: cell number, toxicity
[3] = DUSP6 inhibitors restoring Erk phosphorylation by chemical complementation, primary imaging in DUSP6-transfected HeLa (AID 609;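 active = compounds giving at least 50% inhibition in the cell-based MKP-3 phosphatase rescue imaging test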;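 as to inhibition: phospho-Erk level distribution per well compared with pooled transfected vehicle control wells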); conditions: HeLa MKP-3 transfected, phospho-Erk imaging KS statistic, at 10 µM, cells stimulated with TPA for 15 min
[4] = molecular target: Dual specificity protein phosphatase 6 (Homo sapiens) (UniProt Q16828); assay: as above; conditions: HeLa MKP-3 transfected, phospho-Erk imaging KS statistic; at 10 µM; stronger effect = higher value; cells stimulated with TPA for 15 min
[5] = molecular target: Voltage-gated potassium channel subunit beta-2 (Rattus norvegicus) (UniProt P62483); assay: KvBeta enzyme negative modulators, primary screen, biochemical, NADPH fluorescence (AID 622); conditions: recombinant KvBeta, 4-cyanobenzaldehyde reduction, at 10 µM, stronger effect = higher value;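 also: slope of raw intensity against log time taken from 70 to 1610 s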
[6] = molecular target: Voltage-gated potassium channel subunit beta-2 (Rattus norvegicus) (UniProt P62483); assay: KvBeta positive modulators, primary screen, biochemical, NADPH fluorescence (AID 623;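 active = NADPH fluorescence slope more negative than the mean of all samples by about 3 SD, 99.7% confidence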;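 also: fluorescence intensity change per second fitted from 20 to 320 s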); conditions: Recombinant KvBeta, NADPH fluorescence decrease slope, 10 min; at 10 µM; stronger effect = lower value
[7] = molecular target: Alpha-2C adrenergic receptor (Homo sapiens) (UniProt P18825); assay: modulators of alpha2C/GIRK thallium flux, primary screen, cell-based, HEK293 alpha2C/GIRK1/2 (AID 624;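 active = fluorescence slope after compound addition differing from the mean of all screened samples at 99.7% confidence, in either direction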;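 also: slope of fluorescence ratio to pre-addition baseline per second over 15 to 24 s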); conditions: thallium flux BTC fluorescence, at 10 µM, actives lie on both sides
[8] = inhibitors of larval lipid processing in zebrafish, primary screen, whole organism, PED6 fluorescence, gall bladder and intestine (AID 686;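 active = a full or partial loss of lipid-probe fluorescence in the fish gall bladder, intestine or both, judged by eye; inactive = no fluorescence loss, or compound toxic to the fish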;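 also: larvae 5 to 7 days old with five fish per well; signal comes from phospholipase A2 cleavage of quenched PED6 carried via bile; overnight exposure to compound and PED6 before scoring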); conditions: Zebrafish larvae PED6 lipid processing, fluorescence scoring; screened at 20 µM (by protocol)
In short: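 System: live zebrafish larvae aged 5-7 days, whole organism; measure: graded gall bladder and intestinal fluorescence inhibition per well; incubation: overnight exposure; reagent: ingested quenched lipid PED6 at 100 nM; signal: By-eye fluorescence microscopy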

[9] = inhibitors of Chlamydomonas gravitaxis, primary screen, whole organism, Chlamydomonas reinhardtii, WT vs cilia-less mutant, absorbance, 96-well (AID 463189;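 active = inhibition at or above 50% relative to wild type and mutant plate controls; inactive = inhibition below 50%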;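 also: 0% = wild type cc124 cells in DMSO and 100% = ciliumless bld1 mutant cells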); conditions: OD600 absorbance, 2 days, at 10 µM, stronger effect = higher value
[10] = measured here: cell density z-score
[11] = measured here: nuclear c-Myc green intensity z-score
[12] = measured here: nuclear pErk red intensity z-score, stronger effect = higher value

Alpha-2C adrenergic receptor (Homo sapiens), sequence (P18825 whole entry, looked up): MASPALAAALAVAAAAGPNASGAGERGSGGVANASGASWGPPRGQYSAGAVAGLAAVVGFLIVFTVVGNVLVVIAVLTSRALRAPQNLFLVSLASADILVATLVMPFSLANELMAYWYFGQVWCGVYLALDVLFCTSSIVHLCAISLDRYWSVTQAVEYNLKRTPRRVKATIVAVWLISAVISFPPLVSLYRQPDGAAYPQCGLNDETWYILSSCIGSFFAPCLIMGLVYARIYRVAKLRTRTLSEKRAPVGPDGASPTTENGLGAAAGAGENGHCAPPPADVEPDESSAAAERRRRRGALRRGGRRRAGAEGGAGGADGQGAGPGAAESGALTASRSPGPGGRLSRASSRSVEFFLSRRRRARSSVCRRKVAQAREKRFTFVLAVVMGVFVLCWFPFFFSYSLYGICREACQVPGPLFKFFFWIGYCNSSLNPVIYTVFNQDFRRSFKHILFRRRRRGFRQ
Dual specificity protein phosphatase 6 (Homo sapiens), sequence (Q16828 whole entry, looked up): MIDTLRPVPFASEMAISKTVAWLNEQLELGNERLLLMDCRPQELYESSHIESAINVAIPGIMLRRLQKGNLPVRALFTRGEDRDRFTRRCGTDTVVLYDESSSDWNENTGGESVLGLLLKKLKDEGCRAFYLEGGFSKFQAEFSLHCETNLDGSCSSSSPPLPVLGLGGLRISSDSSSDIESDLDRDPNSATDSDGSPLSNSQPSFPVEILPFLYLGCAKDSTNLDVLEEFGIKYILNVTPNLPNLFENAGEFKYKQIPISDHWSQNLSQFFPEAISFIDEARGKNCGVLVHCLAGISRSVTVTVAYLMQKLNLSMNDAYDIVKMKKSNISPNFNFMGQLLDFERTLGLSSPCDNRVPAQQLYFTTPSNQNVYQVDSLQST
Voltage-gated potassium channel subunit beta-2 (Rattus norvegicus), sequence (P62483 whole entry, looked up): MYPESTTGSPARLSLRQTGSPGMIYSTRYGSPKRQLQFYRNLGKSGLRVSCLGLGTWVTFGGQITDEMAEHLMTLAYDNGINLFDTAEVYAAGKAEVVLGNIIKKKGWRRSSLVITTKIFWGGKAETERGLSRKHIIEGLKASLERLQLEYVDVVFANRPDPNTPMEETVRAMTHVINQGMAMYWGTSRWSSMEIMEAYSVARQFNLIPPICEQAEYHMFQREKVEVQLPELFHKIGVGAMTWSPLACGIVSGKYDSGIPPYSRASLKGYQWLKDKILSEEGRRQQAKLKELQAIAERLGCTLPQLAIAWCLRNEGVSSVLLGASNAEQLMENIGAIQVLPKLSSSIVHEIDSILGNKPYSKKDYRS

SMILES	cell count [1]	inhibition [1]	inhibition [2]	nuclei count [2] [%]	z-score [3, 10]	z-score [3, 11]	z-score [3, 12]	inhibition [4]	fluorescence slope [5]	NADPH fluorescence slope [6]	slope [7]	outcome [8]	inhibition [9]
COc1ccc2oc(=O)c(-c3nc(C)cs3)cc2c1	523	-9.3% (inactive)	-79.5% (inactive)	135	-0.969	0.963	1.41	-2.07% (inactive)	-0.302 (inactive)	-3.5e-05 (inactive)	0.00534 (inactive)	inactive	26.4% (inactive)
COc1cc(C2C3C(=O)N(c4ccccc4)C(=O)C3ON2c2ccccc2)ccc1O (stereo unspecified)	322	-4.2% (inactive)	-22.7% (inactive)	171	0.353	-0.666	-0.00927	5.42% (inactive)	-0.418 (inactive)	-0.000156 (inactive)	0.00862 (inactive)	inactive	-1.03% (inactive)
COC(=O)c1c(NC(=O)c2nn(C)cc2Cl)sc2c1CCCC2	650	4.5% (inactive)	-19.9% (inactive)	179	-0.637	-1.15	1.29	2.46% (inactive)	-0.389 (inactive)	-3.5e-05 (inactive)	0.00842 (inactive)	inactive	23.3% (inactive)
O=C(c1cccs1)N1CCC(N2CCN(c3ccccc3)CC2)CC1	390	-7.3% (inactive)	-50.1% (inactive)	119	0.783	0.365	-0.94	11.3% (inactive)	-0.378 (inactive)	-1.9e-05 (inactive)	0.00799 (inactive)	inactive	43.7% (inactive)
CCCc1nnc(NC(=O)c2c(O)c3c([nH]c2=O)CCCC3)s1	312	-15.5% (inactive)	-42.9% (inactive)	134	-0.253	-0.454	-0.547	17.5% (inactive)	-0.423 (inactive)	-3.6e-05 (inactive)	0.00662 (inactive)	inactive	14% (inactive)
CCOc1ccc(-n2c3nc4ccccc4nc3c3c(=O)n(Cc4ccco4)cnc32)cc1	381	-13% (inactive)	-105% (inactive)	171	0.174	0.579	-1.27	-7.01% (inactive)	-0.417 (inactive)	-0.000107 (inactive)	0.00519 (inactive)	inactive	-0.886% (inactive)
CCOc1cccc(-c2nnc3sc(COc4ccccc4)nn23)c1	537	-7.5% (inactive)	40.9% (inactive)	91.9	1.73	-0.94	-0.568	-4.27% (inactive)	-0.433 (inactive)	-9.6e-05 (inactive)	0.00533 (inactive)	inactive	17.6% (inactive)
OCCCc1nc2ccccc2n1CCc1ccccc1	390	-15.7% (inactive)	-395% (inactive)	203	1.19	-1.69	-0.407	20.8% (inactive)	-0.421 (inactive)	-4.3e-05 (inactive)	0.00481 (inactive)	inactive	15.3% (inactive)
Cc1ccc(C2/C(=C(/O)c3ccc(OC(C)C)cc3)C(=O)C(=O)N2CCN2CCOCC2)cc1 (stereo unspecified)	526	-2% (inactive)	7.7% (inactive)	166	0.417	1.31	0.598	-2.91% (inactive)	-0.295 (inactive)	1.7e-05 (inactive)	0.00456 (inactive)	inactive	2.83% (inactive)
C/C(CC1(O)C(=O)N(Cc2ccccc2)c2ccccc21)=N\O (stereo unspecified)	645	-11.4% (inactive)	-28.2% (inactive)	182	-1.05	-1.05	1.51	-7.79% (inactive)	-0.464 (inactive)	-0.000206 (inactive)	0.0275 (active)	inactive	-6.97% (inactive)
CCOC(=O)c1ccccc1OCc1cc(/C=N/n2cncn2)ccc1OC	430	-16.8% (inactive)	-87.5% (inactive)	169	0.277	0.212	-0.384	-2.29% (inactive)	-0.358 (inactive)	1.8e-05 (inactive)	0.00447 (inactive)	inactive	-0.944% (inactive)
COc1ccccc1N1CCN(C2CCN(C(=O)c3cccs3)CC2)CC1	390	-7.8% (inactive)	-197% (inactive)	173	-0.252	0.0653	1.15	-5.89% (inactive)	-0.397 (inactive)	-3e-05 (inactive)	0.00342 (inactive)	inactive	22.3% (inactive)
